Laboratory results published in ChEMBL document CHEMBL3351537, “Design, synthesis and biological evaluation of 4-fluoropyrrolidine-2-carbonitrile and octahydrocyclopenta[b]pyrrole-2-carbonitrile derivatives as dipeptidyl peptidase IV inhibitors” (Eur J Med Chem, 2014).
Activity calls are given as the source filed them. The calls are words filed in the database; no cut-off is given here.

Assays:
Dipeptidyl peptidase 9 = Dipeptidyl peptidase 9 (Homo sapiens, UniProt Q86TI2); assay: Inhibition of DPP9 (unknown origin) expressed in baculovirus expression system using Ala-Pro-AMC as substrate by continuous fluorometric assay
Dipeptidyl peptidase 9, sequence (Q86TI2 whole entry): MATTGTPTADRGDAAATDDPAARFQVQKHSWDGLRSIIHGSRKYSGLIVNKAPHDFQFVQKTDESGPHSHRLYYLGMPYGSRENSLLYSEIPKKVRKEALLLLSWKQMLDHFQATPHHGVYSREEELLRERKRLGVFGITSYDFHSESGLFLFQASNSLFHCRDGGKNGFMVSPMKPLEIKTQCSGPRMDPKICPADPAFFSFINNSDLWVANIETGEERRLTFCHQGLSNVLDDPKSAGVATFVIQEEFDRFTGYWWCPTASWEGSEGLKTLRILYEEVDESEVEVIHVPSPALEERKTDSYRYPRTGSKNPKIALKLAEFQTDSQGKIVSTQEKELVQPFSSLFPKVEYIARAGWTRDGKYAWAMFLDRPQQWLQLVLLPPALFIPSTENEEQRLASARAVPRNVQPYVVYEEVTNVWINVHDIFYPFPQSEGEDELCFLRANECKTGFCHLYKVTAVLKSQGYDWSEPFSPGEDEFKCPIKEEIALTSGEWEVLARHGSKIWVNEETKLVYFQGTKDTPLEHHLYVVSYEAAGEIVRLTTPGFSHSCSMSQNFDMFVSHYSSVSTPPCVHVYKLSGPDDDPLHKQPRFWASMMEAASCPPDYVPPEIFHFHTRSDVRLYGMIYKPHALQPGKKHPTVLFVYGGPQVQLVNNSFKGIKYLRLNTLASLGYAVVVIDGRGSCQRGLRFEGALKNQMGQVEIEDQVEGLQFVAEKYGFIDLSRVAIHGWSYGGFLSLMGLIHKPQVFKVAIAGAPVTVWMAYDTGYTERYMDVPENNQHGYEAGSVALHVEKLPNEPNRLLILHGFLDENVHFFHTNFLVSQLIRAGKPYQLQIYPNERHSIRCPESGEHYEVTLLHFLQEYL

Mus musculus [1] = assay: Reduction in plasma triglyceride content in C57BKS db/db mouse at 15 mg/kg/day, po (reference value: 1.01 +/- 0.09 mM); assay type: functional
Rattus norvegicus [2] = assay: Oral bioavailability in Sprague-Dawley rat at 20 mg/kg; assay type: ADME, organism-based; conditions: in vivo
Outline: (§1)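 SD rats dosed orally or intravenously. Blood sampled after dosing and spun to plasma. Plasma deproteinized with methanol containing internal standard, centrifuged, supernatant diluted in methanol and centrifuged again. Compound levels measured by LC/MS/MS. PK parameters were derived from these plasma concentrations.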

[3] = Tmax in Sprague-Dawley rat at 10 mg/kg, iv; assay type: ADME, organism-based; set-up: dose 10 mg/kg, route intravenous; conditions: in vivo; outline: as §1
Mus musculus [4] = assay: Reduction in fasting blood glucose level in C57BKS db/db mouse at 15 mg/kg/day, po (Rvb =23.0 +/- 1.0 mM); assay type: functional
Mus musculus [5] = assay: Reduction in free fatty acid in C57BKS db/db mouse at 15 mg/kg/day, po (reference value: 1.46 +/- 0.10 mM); assay type: functional
Mus musculus [6] = assay: Reduction in total cholesterol content in C57BKS db/db mouse at 15 mg/kg/day, po; assay type: functional, organism-based
Cytochrome P450 2C9 = Cytochrome P450 2C9 (Homo sapiens, UniProt P11712); assay: Inhibition of CYP2C9 (unknown origin); assay type: ADME
Cytochrome P450 2C9, sequence (P11712 whole entry): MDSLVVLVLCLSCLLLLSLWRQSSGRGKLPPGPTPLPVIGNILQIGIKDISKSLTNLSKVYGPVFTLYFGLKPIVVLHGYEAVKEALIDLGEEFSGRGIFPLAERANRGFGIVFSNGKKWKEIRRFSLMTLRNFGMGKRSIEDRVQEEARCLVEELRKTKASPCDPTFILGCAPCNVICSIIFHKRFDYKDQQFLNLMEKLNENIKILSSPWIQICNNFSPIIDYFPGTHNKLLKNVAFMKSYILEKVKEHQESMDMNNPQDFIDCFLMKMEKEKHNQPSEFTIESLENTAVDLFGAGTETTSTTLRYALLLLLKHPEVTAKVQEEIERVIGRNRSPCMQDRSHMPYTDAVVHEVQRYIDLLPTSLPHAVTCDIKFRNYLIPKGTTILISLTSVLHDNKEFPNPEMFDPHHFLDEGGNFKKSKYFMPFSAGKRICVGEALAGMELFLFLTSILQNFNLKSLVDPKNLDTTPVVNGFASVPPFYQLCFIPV

[7] = target: T1, Voltage-gated inwardly rectifying potassium channel KCNH2 (Homo sapiens, UniProt Q12809); assay: Inhibition of human ERG expressed in CHO cells after 20 mins by thallium assay; assay type: cell-based
T1 sequence (Q12809 whole entry): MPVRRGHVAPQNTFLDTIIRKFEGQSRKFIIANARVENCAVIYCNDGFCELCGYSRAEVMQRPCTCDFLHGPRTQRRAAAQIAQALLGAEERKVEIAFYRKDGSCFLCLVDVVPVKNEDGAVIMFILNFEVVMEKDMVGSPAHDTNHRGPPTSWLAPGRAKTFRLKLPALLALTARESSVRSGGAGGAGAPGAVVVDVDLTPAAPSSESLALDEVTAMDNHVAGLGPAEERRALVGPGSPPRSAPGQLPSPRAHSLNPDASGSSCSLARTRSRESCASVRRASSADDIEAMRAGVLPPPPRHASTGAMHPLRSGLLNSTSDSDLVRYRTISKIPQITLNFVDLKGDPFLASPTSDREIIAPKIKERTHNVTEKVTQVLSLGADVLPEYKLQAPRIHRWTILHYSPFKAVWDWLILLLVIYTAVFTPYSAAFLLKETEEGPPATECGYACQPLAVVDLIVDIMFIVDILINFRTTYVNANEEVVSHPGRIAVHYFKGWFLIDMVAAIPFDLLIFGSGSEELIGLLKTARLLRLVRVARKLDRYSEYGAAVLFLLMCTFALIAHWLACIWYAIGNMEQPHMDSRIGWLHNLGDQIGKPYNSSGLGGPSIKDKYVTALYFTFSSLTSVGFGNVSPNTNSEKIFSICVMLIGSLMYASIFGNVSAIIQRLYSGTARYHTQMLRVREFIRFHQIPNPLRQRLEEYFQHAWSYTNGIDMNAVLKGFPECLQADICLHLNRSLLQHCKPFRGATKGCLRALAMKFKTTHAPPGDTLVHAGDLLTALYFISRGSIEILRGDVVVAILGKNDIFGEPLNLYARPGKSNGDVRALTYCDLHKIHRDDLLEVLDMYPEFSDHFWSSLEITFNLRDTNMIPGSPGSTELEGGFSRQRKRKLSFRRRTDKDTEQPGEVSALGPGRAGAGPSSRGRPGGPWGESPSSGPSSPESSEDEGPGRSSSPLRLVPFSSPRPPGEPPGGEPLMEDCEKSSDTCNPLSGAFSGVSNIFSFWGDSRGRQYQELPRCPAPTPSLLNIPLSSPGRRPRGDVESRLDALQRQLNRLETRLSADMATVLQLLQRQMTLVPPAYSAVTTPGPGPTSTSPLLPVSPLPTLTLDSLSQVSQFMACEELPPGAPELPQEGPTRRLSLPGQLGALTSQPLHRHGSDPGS
Outline: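 CHO-hERG-ZG cells grown with 100 μg/mL G418 and 100 μg/mL hygromycin B, then seeded and incubated 16–18 h at 37 °C. Cells held in loading buffer 90 min in the dark at RT, switched to assay buffer, and exposed to compound 20 min in the dark at RT. FluxOR thallium flux read on FDSS: baseline to 10 s, stimulus buffer added at 10 s, recording to 180 s.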

[8] = target: T1, Voltage-gated inwardly rectifying potassium channel KCNH2; assay: Inhibition of human ERG expressed in CHO cells after 20 mins by patch clamp assay; assay type: cell-based
[9] = AUC (0 to t) in Sprague-Dawley rat at 20 mg/kg, po; assay type: ADME, organism-based; set-up: dose 20 mg/kg, route oral; conditions: plasma; outline: as §1
Rattus norvegicus [10] = assay: AUC (0 to infinity) in Sprague-Dawley rat at 10 mg/kg, iv; assay type: ADME, organism-based, Plasma; set-up: time infinity, dose 10 mg/kg, route intravenous; conditions: in vivo; outline: as §1
[11] = Cmax in Sprague-Dawley rat at 10 mg/kg, iv; assay type: ADME, organism-based; set-up: dose 10 mg/kg, route intravenous; conditions: in vivo; outline: as §1
Mus musculus [12] = assay: Reduction in random blood glucose level in C57BKS db/db mouse at 15 mg/kg/day, po (Rvb =23.3 +/- 1.0 mM); assay type: functional
[13] = Half life in Sprague-Dawley rat at 10 mg/kg, iv; assay type: ADME, organism-based; set-up: dose 10 mg/kg, route intravenous; conditions: in vivo; outline: as §1
[14] = Mean residence time in Sprague-Dawley rat at 10 mg/kg, iv; assay type: ADME, organism-based; set-up: dose 10 mg/kg, route intravenous; conditions: in vivo; outline: as §1
[15] = Cmax in Sprague-Dawley rat at 20 mg/kg, po; assay type: ADME, organism-based; set-up: dose 20 mg/kg, route oral; conditions: in vivo; outline: as §1
[16] = Apparent clearance in Sprague-Dawley rat at 10 mg/kg, iv; assay type: ADME, organism-based; set-up: dose 10 mg/kg, route intravenous; conditions: in vivo, read-out: CL(app) (converted); outline: as §1
[17] = Mean residence time in Sprague-Dawley rat at 20 mg/kg, po; assay type: ADME, organism-based; set-up: dose 20 mg/kg, route oral; conditions: in vivo; outline: as §1
[18] = Half life in Sprague-Dawley rat at 20 mg/kg, po; assay type: ADME, organism-based; set-up: dose 20 mg/kg, route oral; conditions: in vivo; outline: as §1
Rattus norvegicus [19] = assay: AUC (0 to infinity) in Sprague-Dawley rat at 20 mg/kg, po; assay type: ADME, organism-based, Plasma; set-up: time infinity, dose 20 mg/kg, route oral; conditions: in vivo; outline: as §1
Cytochrome P450 3A4 = Cytochrome P450 3A4 (Homo sapiens, UniProt P08684); assay: Inhibition of CYP3A4 (unknown origin); assay type: ADME
Cytochrome P450 3A4, sequence (P08684 whole entry): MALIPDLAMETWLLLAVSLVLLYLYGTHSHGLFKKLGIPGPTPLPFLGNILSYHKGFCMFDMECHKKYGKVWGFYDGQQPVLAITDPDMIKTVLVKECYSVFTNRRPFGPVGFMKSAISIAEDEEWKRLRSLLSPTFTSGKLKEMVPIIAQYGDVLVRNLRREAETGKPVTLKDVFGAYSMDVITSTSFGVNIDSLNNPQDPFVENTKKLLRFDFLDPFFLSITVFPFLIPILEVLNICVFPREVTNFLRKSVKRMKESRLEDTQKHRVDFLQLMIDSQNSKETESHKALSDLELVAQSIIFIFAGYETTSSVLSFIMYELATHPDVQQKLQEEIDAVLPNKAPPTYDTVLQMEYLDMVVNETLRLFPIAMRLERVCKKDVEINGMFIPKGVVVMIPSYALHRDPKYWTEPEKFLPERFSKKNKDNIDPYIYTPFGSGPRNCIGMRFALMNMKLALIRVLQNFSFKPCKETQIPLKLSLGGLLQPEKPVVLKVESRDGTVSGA

Mus musculus [20] = assay: Reduction in glucose excursion in ICR mouse compound administered as single dose measured at 15 mins post dose by oral glucose tolerance test; assay type: functional, organism-based
Outline: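 Fasted ICR mice (16 h) given a single oral dose, 5 or 15 mg/kg in 0.5% methylcellulose (10 mL/kg). Oral glucose challenge 2.5 g/kg given 30 min later. Blood glucose read at 0, 15, 30, 60, 90 and 120 min for AUC. Vehicle control included; mean ± SE, Student's t-test.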

[21] = AUC (0 to t) in Sprague-Dawley rat at 10 mg/kg, iv; assay type: ADME, organism-based; set-up: dose 10 mg/kg, route intravenous; conditions: plasma; outline: as §1
[22] = Tmax in Sprague-Dawley rat at 20 mg/kg, po; assay type: ADME, organism-based; set-up: dose 20 mg/kg, route oral; conditions: in vivo; outline: as §1
Dipeptidyl peptidase 2 = Dipeptidyl peptidase 2 (Homo sapiens, UniProt Q9UHL4); assay: Inhibition of DPP7 (unknown origin) expressed in baculovirus expression system using Nle-Pro-AMC as substrate by continuous fluorometric assay
[23] = Half life in Sprague-Dawley rat at 50 mg/kg, po; assay type: ADME, organism-based; set-up: dose 50 mg/kg, route oral; conditions: in vivo; outline: as §1
[24] = Mean residence time in Sprague-Dawley rat at 20 mg/kg, iv; assay type: ADME, organism-based; set-up: dose 20 mg/kg, route intravenous; conditions: in vivo; outline: as §1
Rattus norvegicus [25] = assay: AUC (0 to infinity) in Sprague-Dawley rat at 20 mg/kg, iv; assay type: ADME, organism-based, Plasma; set-up: dose 20 mg/kg, route intravenous, time infinity; conditions: in vivo; outline: as §1
[26] = Cmax in Sprague-Dawley rat at 20 mg/kg, iv; assay type: ADME, organism-based; set-up: dose 20 mg/kg, route intravenous; conditions: in vivo; outline: as §1
[27] = Cmax in Sprague-Dawley rat at 50 mg/kg, po; assay type: ADME, organism-based; set-up: dose 50 mg/kg, route oral; conditions: in vivo; outline: as §1
[28] = Tmax in Sprague-Dawley rat at 20 mg/kg, iv; assay type: ADME, organism-based; set-up: dose 20 mg/kg, route intravenous; conditions: in vivo; outline: as §1
[29] = Tmax in Sprague-Dawley rat at 50 mg/kg, po; assay type: ADME, organism-based; set-up: dose 50 mg/kg, route oral; conditions: in vivo; outline: as §1
Rattus norvegicus [30] = assay: Oral bioavailability in Sprague-Dawley rat at 50 mg/kg; assay type: ADME, organism-based; conditions: in vivo; outline: as §1
Rattus norvegicus [31] = assay: Apparent clearance in Sprague-Dawley rat at 20 mg/kg, iv; assay type: ADME, organism-based; set-up: dose 20 mg/kg, route intravenous; conditions: in vivo; outline: as §1
[32] = Half life in Sprague-Dawley rat at 20 mg/kg, iv; assay type: ADME, organism-based; set-up: dose 20 mg/kg, route intravenous; conditions: in vivo; outline: as §1
Rattus norvegicus [33] = assay: AUC (0 to infinity) in Sprague-Dawley rat at 50 mg/kg, po; assay type: ADME, organism-based, Plasma; set-up: time infinity, dose 50 mg/kg, route oral; conditions: in vivo; outline: as §1
[34] = AUC (0 to t) in Sprague-Dawley rat at 50 mg/kg, po; assay type: ADME, organism-based; set-up: dose 50 mg/kg, route oral; conditions: plasma; outline: as §1
[35] = AUC (0 to t) in Sprague-Dawley rat at 20 mg/kg, iv; assay type: ADME, organism-based; set-up: dose 20 mg/kg, route intravenous; conditions: plasma; outline: as §1
[36] = Mean residence time in Sprague-Dawley rat at 50 mg/kg, po; assay type: ADME, organism-based; set-up: dose 50 mg/kg, route oral; conditions: in vivo; outline: as §1
Prolyl endopeptidase FAP = target: T2, Prolyl endopeptidase FAP (Homo sapiens, UniProt Q12884); assay: Inhibition of FAP (unknown origin) expressed in baculovirus expression system using Nle-Pro-AMC as substrate by continuous fluorometric assay
T2 sequence (Q12884 whole entry): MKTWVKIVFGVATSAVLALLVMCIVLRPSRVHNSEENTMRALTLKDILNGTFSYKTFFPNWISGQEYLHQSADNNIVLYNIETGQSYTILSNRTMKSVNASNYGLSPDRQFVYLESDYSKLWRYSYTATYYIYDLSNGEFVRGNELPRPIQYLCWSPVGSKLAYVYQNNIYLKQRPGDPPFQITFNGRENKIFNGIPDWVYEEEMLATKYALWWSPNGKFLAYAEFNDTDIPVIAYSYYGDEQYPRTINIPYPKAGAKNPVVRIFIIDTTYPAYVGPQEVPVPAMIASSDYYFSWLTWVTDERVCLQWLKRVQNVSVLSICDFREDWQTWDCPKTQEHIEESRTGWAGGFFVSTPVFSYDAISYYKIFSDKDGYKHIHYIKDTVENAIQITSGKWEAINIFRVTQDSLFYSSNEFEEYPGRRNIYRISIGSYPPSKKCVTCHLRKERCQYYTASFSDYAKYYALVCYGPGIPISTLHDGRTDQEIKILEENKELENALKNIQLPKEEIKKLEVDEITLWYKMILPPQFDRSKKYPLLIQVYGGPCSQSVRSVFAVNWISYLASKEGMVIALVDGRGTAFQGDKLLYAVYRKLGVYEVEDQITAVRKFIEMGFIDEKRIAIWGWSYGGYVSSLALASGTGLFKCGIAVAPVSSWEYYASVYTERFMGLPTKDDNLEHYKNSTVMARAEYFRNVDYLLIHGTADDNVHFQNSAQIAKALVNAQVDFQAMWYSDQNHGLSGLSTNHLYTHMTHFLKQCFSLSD

Dipeptidyl peptidase 8 = Dipeptidyl peptidase 8 (Homo sapiens, UniProt Q6V1X1); assay: Inhibition of DPP8 (unknown origin) expressed in baculovirus expression system using Ala-Pro-AMC as substrate by continuous fluorometric assay
Dipeptidyl peptidase 8, sequence (Q6V1X1 whole entry): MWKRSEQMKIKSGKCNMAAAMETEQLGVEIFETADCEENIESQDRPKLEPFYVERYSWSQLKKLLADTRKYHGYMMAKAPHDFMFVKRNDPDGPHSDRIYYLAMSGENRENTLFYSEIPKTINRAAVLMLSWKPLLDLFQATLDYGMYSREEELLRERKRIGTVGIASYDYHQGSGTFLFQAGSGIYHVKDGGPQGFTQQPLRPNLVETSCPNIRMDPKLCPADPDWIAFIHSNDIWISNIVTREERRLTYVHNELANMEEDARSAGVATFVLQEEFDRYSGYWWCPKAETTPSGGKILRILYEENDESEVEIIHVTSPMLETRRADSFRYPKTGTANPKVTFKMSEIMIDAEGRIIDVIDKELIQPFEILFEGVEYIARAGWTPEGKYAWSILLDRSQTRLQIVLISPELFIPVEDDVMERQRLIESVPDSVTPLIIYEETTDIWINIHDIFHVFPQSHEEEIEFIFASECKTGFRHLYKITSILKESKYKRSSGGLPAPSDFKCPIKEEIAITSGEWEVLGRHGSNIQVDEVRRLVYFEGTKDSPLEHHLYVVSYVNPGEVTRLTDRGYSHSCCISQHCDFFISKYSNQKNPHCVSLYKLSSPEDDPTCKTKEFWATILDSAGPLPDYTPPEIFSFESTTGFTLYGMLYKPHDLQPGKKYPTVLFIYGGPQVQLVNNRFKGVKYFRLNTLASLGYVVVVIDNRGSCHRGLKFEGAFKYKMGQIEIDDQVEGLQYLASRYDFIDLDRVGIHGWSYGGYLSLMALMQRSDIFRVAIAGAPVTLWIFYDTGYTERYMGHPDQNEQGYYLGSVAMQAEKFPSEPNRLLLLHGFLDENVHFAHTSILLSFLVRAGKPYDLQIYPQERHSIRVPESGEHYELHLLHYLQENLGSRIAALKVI

N#C[C@@H]1C[C@H](F)CN1C(=O)C[C@H](N)Cc1ccc(Cl)c(Cl)c1
IC50 (Dipeptidyl peptidase 9): 0.23 µM

N#C[C@@H]1C[C@@H]2CCC[C@@H]2N1C(=O)C[C@H](N)Cc1cc(F)c(F)cc1F
Activity (Mus musculus [1]): 0.85 mM | F (Rattus norvegicus [2]): 22.8% | Tmax [3]: 0.5 h | Activity (Mus musculus [4]): 19.7 mM | Activity (Mus musculus [5]): 1.43 mEq/L | Activity (Mus musculus [6]): inactive | IC50 (Cytochrome P450 2C9): Not Active | IC50 [7]: 55.3 µM | IC50 [8]: > 40 µM | AUC(0-t) [9]: 2040 ng·h/mL | AUC (Rattus norvegicus [10]): 4974 ng·h/mL | Cmax [11]: 1120 ng/mL | Activity (Mus musculus [12]): 21.3 mM | half-life [13]: 2.39 h | MRT [14]: 2.71 h | Cmax [15]: 509 ng/mL | clearance [16]: 33.5 mL/min/kg | MRT [17]: 2.81 h | half-life [18]: 2.74 h | AUC (Rattus norvegicus [19]): 2360 ng/mL.hr | IC50 (Cytochrome P450 3A4): 2.25 µM | Activity (Mus musculus [20]): Dose-dependent effect | AUC(0-t) [21]: 4470 ng·h/mL | Tmax [22]: 0.5 h

Cc1ccccc1C[C@@H](N)CC(=O)N1C[C@@H](F)C[C@H]1C#N
IC50 (Dipeptidyl peptidase 2): Not Active

N#C[C@@H]1C[C@H](F)CN1C(=O)C[C@H](N)Cc1cc(F)c(F)cc1F
half-life [23]: 2.03 h | MRT [24]: 2.93 h | AUC (Rattus norvegicus [25]): 5870 ng/mL.hr | Cmax [26]: 2710 ng/mL | Cmax [27]: 2690 ng/mL | IC50 (Cytochrome P450 2C9): Not Active | Tmax [28]: 0.3 h | Tmax [29]: 0.3 h | IC50 [7]: 97.7 µM | F (Rattus norvegicus [30]): 53.2% | CL(app) (Rattus norvegicus [31]): 57 mL/min/kg | half-life [32]: 2.33 h | IC50 [8]: > 40 µM | AUC (Rattus norvegicus [33]): 8935 ng·h/mL | AUC(0-t) [34]: 8840 ng·h/mL | AUC(0-t) [35]: 5840 ng·h/mL | MRT [36]: 3.03 h | IC50 (Cytochrome P450 3A4): 56.5 µM | Activity (Mus musculus [20]): Dose-dependent effect

N#C[C@@H]1C[C@H](F)CN1C(=O)C[C@H](N)Cc1ccccc1Cl
IC50 (Dipeptidyl peptidase 2; read-out: IC50): 130 µM

N#C[C@@H]1C[C@@H]2CCC[C@@H]2N1C(=O)C[C@H](N)Cc1ccccc1
IC50 (Prolyl endopeptidase FAP): Not Active | IC50 (Dipeptidyl peptidase 9): 108 µM | IC50 (Dipeptidyl peptidase 8): Not Active | IC50 (Dipeptidyl peptidase 2): Not Active

N#C[C@@H]1C[C@H](F)CN1C(=O)C[C@H](N)Cc1ccc(F)cc1
IC50 (Dipeptidyl peptidase 2; read-out: IC50): 193 µM
